In brackets after ≈: the same amount, converted by molar mass.
What was measured:
Type in all cases: functional
Aspergillus niger [1] = experiment: Antimicrobial activity against Aspergillus niger MTCC 281 at 100 ug/ml after 48 hrs by disc diffusion method; conditions: MTCC 281, 48 h, read-out: DIZ
Procedure, shortened: (§1)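 Agar diffusion read-out is the diameter of the inhibition zone in mm. Each test was run in six replicates and reported as mean ± standard deviation, taken from at least three determinations.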

Klebsiella pneumoniae [2] = experiment: Antimicrobial activity against Klebsiella pneumoniae MTCC 3384 at 100 ug/ml after 24 hrs by disc diffusion method; conditions: MTCC 3384, 24 h, read-out: DIZ; procedure, shortened: as §1
Klebsiella pneumoniae [3] = experiment: Antimicrobial activity against Klebsiella pneumoniae MTCC 3384 after 24 hrs by microdilution method; conditions: MTCC 3384, 24 h
Procedure, shortened: (§2)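 The minimal inhibitory concentration was determined by dilution, alongside minimal bactericidal concentration for bacterial strains and minimal fungicidal concentration for fungal strains. Tests were run in six replicates, and the value is the mean of at least three determinations.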

Fusarium verticillioides [4] = experiment: Antimicrobial activity against Fusarium moniliforme MTCC 156 after 48 hrs by microdilution method; conditions: MTCC 156, 48 h; procedure, shortened: as §2
Staphylococcus aureus [5] = experiment: Antimicrobial activity against Staphylococcus aureus MTCC 96 at 50 ug/ml after 24 hrs by disc diffusion method; conditions: MTCC 96, 24 h, read-out: DIZ; procedure, shortened: as §1
Staphylococcus aureus [6] = experiment: Antimicrobial activity against Staphylococcus aureus MTCC 96 at 100 ug/ml after 24 hrs by disc diffusion method; conditions: MTCC 96, 24 h, read-out: DIZ; procedure, shortened: as §1
Fusarium oxysporum [7] = experiment: Antimicrobial activity against Fusarium oxysporum MTCC 284 at 100 ug/ml after 48 hrs by disc diffusion method; conditions: MTCC 284, 48 h, read-out: DIZ; procedure, shortened: as §1
Aspergillus flavus [8] = experiment: Antimicrobial activity against Aspergillus flavus MTCC 873 at 50 ug/ml after 48 hrs by disc diffusion method; conditions: MTCC 873, 48 h, read-out: DIZ; procedure, shortened: as §1
Fusarium verticillioides [9] = experiment: Antimicrobial activity against Fusarium moniliforme MTCC 156 at 100 ug/ml after 48 hrs by disc diffusion method; conditions: MTCC 156, 48 h, read-out: DIZ; procedure, shortened: as §1
Aspergillus flavus [10] = experiment: Antimicrobial activity against Aspergillus flavus MTCC 873 at 100 ug/ml after 48 hrs by disc diffusion method; conditions: MTCC 873, 48 h, read-out: DIZ; procedure, shortened: as §1
Bacillus cereus [11] = experiment: Antimicrobial activity against Bacillus cereus MTCC 8372 at 50 ug/ml after 24 hrs by disc diffusion method; conditions: MTCC 8372, 24 h, read-out: DIZ; procedure, shortened: as §1
Fusarium verticillioides [12] = experiment: Antimicrobial activity against Fusarium moniliforme MTCC 156 at 50 ug/ml after 48 hrs by disc diffusion method; conditions: MTCC 156, 48 h, read-out: DIZ; procedure, shortened: as §1
Staphylococcus aureus [13] = experiment: Antimicrobial activity against Staphylococcus aureus MTCC 96 after 24 hrs by microdilution method; conditions: MTCC 96, 24 h; procedure, shortened: as §2
Escherichia coli [14] = experiment: Antimicrobial activity against Escherichia coli MTCC 724 at 50 ug/ml after 24 hrs by disc diffusion method; conditions: MTCC 724, 24 h, read-out: DIZ; procedure, shortened: as §1
Fusarium oxysporum [15] = experiment: Antimicrobial activity against Fusarium oxysporum MTCC 284 after 48 hrs by microdilution method; conditions: MTCC 284, 48 h; procedure, shortened: as §2
Aspergillus niger [16] = experiment: Antimicrobial activity against Aspergillus niger MTCC 281 at 50 ug/ml after 48 hrs by disc diffusion method; conditions: MTCC 281, 48 h, read-out: DIZ; procedure, shortened: as §1
Escherichia coli [17] = experiment: Antimicrobial activity against Escherichia coli MTCC 724 at 100 ug/ml after 24 hrs by disc diffusion method; conditions: MTCC 724, 24 h, read-out: DIZ; procedure, shortened: as §1
Aspergillus flavus [18] = experiment: Antimicrobial activity against Aspergillus flavus MTCC 873 after 48 hrs by microdilution method; conditions: MTCC 873, 48 h; procedure, shortened: as §2
Bacillus cereus [19] = experiment: Antimicrobial activity against Bacillus cereus MTCC 8372 after 24 hrs by microdilution method; conditions: MTCC 8372, 24 h; procedure, shortened: as §2
Klebsiella pneumoniae [20] = experiment: Antimicrobial activity against Klebsiella pneumoniae MTCC 3384 at 50 ug/ml after 24 hrs by disc diffusion method; conditions: MTCC 3384, 24 h, read-out: DIZ; procedure, shortened: as §1
Bacillus cereus [21] = experiment: Antimicrobial activity against Bacillus cereus MTCC 8372 at 100 ug/ml after 24 hrs by disc diffusion method; conditions: MTCC 8372, 24 h, read-out: DIZ; procedure, shortened: as §1
Escherichia coli [22] = experiment: Antimicrobial activity against Escherichia coli MTCC 724 after 24 hrs by microdilution method; conditions: MTCC 724, 24 h; procedure, shortened: as §2
Aspergillus niger [23] = experiment: Antimicrobial activity against Aspergillus niger MTCC 281 after 48 hrs by microdilution method; conditions: MTCC 281, 48 h; procedure, shortened: as §2
Fusarium oxysporum [24] = experiment: Antimicrobial activity against Fusarium oxysporum MTCC 284 at 50 ug/ml after 48 hrs by disc diffusion method; conditions: MTCC 284, 48 h, read-out: DIZ; procedure, shortened: as §1

SMILES	zone of inhibition at 100 µg/mL (Aspergillus niger [1]) [mm]	zone of inhibition at 100 µg/mL (Klebsiella pneumoniae [2]) [mm]	MBC (Klebsiella pneumoniae [3]) [µg/mL]	MIC (Klebsiella pneumoniae [3]) [µg/mL]	MFC (Fusarium verticillioides [4]) [µg/mL]	MIC (Fusarium verticillioides [4]) [µg/mL]	zone of inhibition at 50 µg/mL (Staphylococcus aureus [5]) [mm]	zone of inhibition at 100 µg/mL (Staphylococcus aureus [6]) [mm]	zone of inhibition at 100 µg/mL (Fusarium oxysporum [7]) [mm]	zone of inhibition at 50 µg/mL (Aspergillus flavus [8]) [mm]	zone of inhibition at 100 µg/mL (Fusarium verticillioides [9]) [mm]	zone of inhibition at 100 µg/mL (Aspergillus flavus [10]) [mm]	zone of inhibition at 50 µg/mL (Bacillus cereus [11]) [mm]	zone of inhibition at 50 µg/mL (Fusarium verticillioides [12]) [mm]	MBC (Staphylococcus aureus [13]) [µg/mL]	MIC (Staphylococcus aureus [13]) [µg/mL]	zone of inhibition at 50 µg/mL (Escherichia coli [14]) [mm]	MFC (Fusarium oxysporum [15]) [µg/mL]	MIC (Fusarium oxysporum [15]) [µg/mL]	zone of inhibition at 50 µg/mL (Aspergillus niger [16]) [mm]	further results
Cc1c(-c2nnc(-c3ccccc3)o2)c(-c2ccc(Cl)cc2)nn1-c1ccccc1	10	9	250 (≈ 606 µM)	50 (≈ 121 µM)	270 (≈ 654 µM)	40 (≈ 96.9 µM)	5	10	22	6	8	10	6	5	250 (≈ 606 µM)	50 (≈ 121 µM)	11	215 (≈ 521 µM)	30 (≈ 72.7 µM)	8	zone of inhibition at 100 µg/mL (Escherichia coli [17]): 18 mm; MFC (Aspergillus flavus [18]): 275 µg/mL (≈ 666 µM); MIC (Aspergillus flavus [18]): 50 µg/mL (≈ 121 µM); MBC (Bacillus cereus [19]): 240 µg/mL (≈ 581 µM); MIC (Bacillus cereus [19]): 40 µg/mL (≈ 96.9 µM); zone of inhibition at 50 µg/mL (Klebsiella pneumoniae [20]): 5 mm; zone of inhibition at 100 µg/mL (Bacillus cereus [21]): 10 mm; MBC (Escherichia coli [22]): 250 µg/mL (≈ 606 µM); MIC (Escherichia coli [22]): 40 µg/mL (≈ 96.9 µM); MFC (Aspergillus niger [23]): 275 µg/mL (≈ 666 µM); MIC (Aspergillus niger [23]): 50 µg/mL (≈ 121 µM); zone of inhibition at 50 µg/mL (Fusarium oxysporum [24]): 14 mm
Cc1c(C(=O)NNC(=O)c2ccccc2)c(-c2ccccc2)nn1-c1ccccc1	14	14	200 (≈ 504 µM)	25 (≈ 63.1 µM)	260 (≈ 656 µM)	50 (≈ 126 µM)	6	18	10	10	9	12	8	6	200 (≈ 504 µM)	25 (≈ 63.1 µM)	13	260 (≈ 656 µM)	40 (≈ 101 µM)	8	zone of inhibition at 100 µg/mL (Escherichia coli [17]): 18 mm; MFC (Aspergillus flavus [18]): 275 µg/mL (≈ 694 µM); MIC (Aspergillus flavus [18]): 50 µg/mL (≈ 126 µM); MBC (Bacillus cereus [19]): 180 µg/mL (≈ 454 µM); MIC (Bacillus cereus [19]): 25 µg/mL (≈ 63.1 µM); zone of inhibition at 50 µg/mL (Klebsiella pneumoniae [20]): 8 mm; zone of inhibition at 100 µg/mL (Bacillus cereus [21]): 16 mm; MBC (Escherichia coli [22]): 190 µg/mL (≈ 479 µM); MIC (Escherichia coli [22]): 25 µg/mL (≈ 63.1 µM); MFC (Aspergillus niger [23]): 215 µg/mL (≈ 542 µM); MIC (Aspergillus niger [23]): 30 µg/mL (≈ 75.7 µM); zone of inhibition at 50 µg/mL (Fusarium oxysporum [24]): 8 mm

Source: ChEMBL document CHEMBL3098013, “Novel pyrazole integrated 1,3,4-oxadiazoles: synthesis, characterization and antimicrobial evaluation” (2014)
